Assays:
[1] = test system: MOLM-14; assay: Inhibition of ERK phosphorylation at Thr202/Tyr204 residues in human MOLM-14 cells harboring FLT3-ITD mutant incubated for 4 hrs by Western blot analysis; type: cell-based; details: dose 0.01-3 µM
How it was run: (§1)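 Cells were exposed to the compound at a series of concentrations for 4 h, and whole-cell lysates were analysed by Western blot. MV4-11 cells were grown in IMDM with 10% FBS. MOLM13 and MOLM14 cells were grown in RPMI 1640 with 10% FBS. All cultures were kept at 37 °C with 5% CO2.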

[2] = test system: BaF3; assay: Antiproliferative activity against mouse BaF3 cells transfected with FLT3 ITD D835I mutant assessed as cell growth inhibition incubated for 72 hrs by CCK-8 assay; type: functional
How it was run: (§2)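 Kinase-transformed isogenic BaF3 lines grown in RPMI 1640 with 10% FBS, 2% L-glutamine and pen/strep at 37 °C, 5% CO2. Seeded at 1500-3000 cells/well and treated with a compound concentration series for 72 h. Viability read by CCK8 absorbance at 450 nm.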

[3] = test system: MOLM-13; assay: Downregulation of c-Myc protein expression in human MOLM-13 cells harboring FLT3-ITD mutant incubated for 4 hrs by Western blot analysis; type: functional, cell-based; details: dose 0.01-3 µM
How it was run: (§3)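 MOLM13 and MOLM14 cells exposed to the indicated concentrations for 4 h. Whole-cell lysates analysed by Western blot for c-Myc, alongside FLT3 Tyr589/591, STAT5, AKT and ERK phosphorylation.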

[4] = target: Platelet-derived growth factor receptor alpha (Homo sapiens, UniProt P16234); assay: Inhibition of PDGFRalpha (unknown origin) preincubated for 60 mins followed by ATP addition and measured after 1 hr by ADP-Glo assay
How it was run: (§4)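 ADP-Glo luminescence assay. Kinase was preincubated with compound for 60 min at room temperature, then ATP/substrate was added and the reaction ran 1 h at 37 °C. ADP-Glo reagent was added for 40 min, then detection reagent for 30 min, and luminescence was read. Enzyme and ATP per target: KIT 20 ng/µL, 50 µM ATP; PDGFRα 2.5 ng/µL, 25 µM ATP; PDGFRβ 1.25 ng/µL, 25 µM ATP. IC50 was taken from the dose-response fit.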

[5] = target: Receptor-type tyrosine-protein kinase FLT3 (Homo sapiens, UniProt P36888, ITD); assay: Inhibition of FLT3 ITD mutant (unknown origin) preincubated for 60 mins followed by ATP addition and measured after 1 hr by ADP-Glo assay
[6] = cells; type: functional; details: Homo sapiens, AML3; time 72 hrs
[7] = target: T1, Mast/stem cell growth factor receptor Kit (Homo sapiens, UniProt P10721); assay: Inhibition of KIT (unknown origin) preincubated for 60 mins followed by ATP addition and measured after 1 hr by ADP-Glo assay; how it was run: as §4
[8] = target: T1, Mast/stem cell growth factor receptor Kit; assay: Inhibition of KIT (unknown origin) assessed as residual activity at 1 uM preincubated for 60 mins followed by ATP addition and measured after 1 hr by ADP-Glo assay relative to control; details: time 2.0 hrs
[9] = Half life in Sprague-Dawley rat at 1 mg/kg, iv; type: ADME, organism-based; details: in vivo
How it was run: (§5)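 Sprague-Dawley rats were dosed either intravenously at 1 mg/kg or by oral gavage at 10 mg/kg. Plasma PK parameters were AUC(0-t), AUC(0-∞), MRT(0-t), T1/2, Tmax, Vz, CLz, Cmax and F%. Values are the mean ± SD of three independent animals.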

[10] = test system: BaF3; assay: Antiproliferative activity against mouse BaF3 cells transfected with TEL fused FLT3 G697R mutant assessed as cell growth inhibition incubated for 72 hrs by CCK-8 assay; type: functional; how it was run: as §2
[11] = Half life in Sprague-Dawley rat at 10 mg/kg, po; type: ADME, organism-based; details: in vivo; how it was run: as §5
[12] = AUC (0 to t) in Sprague-Dawley rat at 10 mg/kg, po; type: ADME, organism-based; set-up: dose 10 mg/kg, route po; details: in vivo
How it was run: (§6)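 Sprague-Dawley rats dosed IV at 1 mg/kg or by oral gavage at 10 mg/kg. Parameters from plasma exposure: AUC(0-t), AUC(0-∞), MRT, T1/2, Tmax, Vz, CLz, Cmax. Values are mean ± SD from three animals.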

[13] = test system: BaF3; assay: Antiproliferative activity against mouse BaF3 cells transfected with FLT3 ITD mutant harboring FLAG-tagged DYKDDDDK sequence assessed as cell growth inhibition incubated for 72 hrs by CCK-8 assay; type: functional; how it was run: as §2
[14] = test system: BaF3; assay: Antiproliferative activity against mouse BaF3 cells transfected with TEL fused FLT3 Y842H mutant assessed as cell growth inhibition incubated for 72 hrs by CCK-8 assay; type: functional; how it was run: as §2
[15] = test system: MOLM-13; assay: Inhibition of ERK phosphorylation at Thr202/Tyr204 residues in human MOLM-13 cells harboring FLT3-ITD mutant incubated for 4 hrs by Western blot analysis; type: cell-based; details: dose 0.01-3 µM; how it was run: as §1
[16] = Cmax in Sprague-Dawley rat at 10 mg/kg, po; type: ADME, organism-based; set-up: dose 10 mg/kg, route po; details: in vivo; how it was run: as §6
[17] = test system: MV4-11; assay: Antitumor activity against human MV4-11 cells xenografted in nu/nu mouse assessed as inhibition of tumor growth at 50 mg/kg/day, po administered via gavage for 28 days relative to control; type: functional; details: MV4-11, 672 h, time 28 day, read-out: TGI
How it was run: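 MV4-11 cells implanted in mice. Once tumours reached a mean of about 200 mm3, mice were dosed orally once daily for 28 days with vehicle or 25, 50 or 100 mg/kg/day. Tumour size and body weight tracked relative to starting values; final tumour weight also recorded.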

[18] = test system: BaF3; assay: Antiproliferative activity against mouse BaF3 cells transfected with TEL fused FLT3 D835V mutant assessed as cell growth inhibition incubated for 72 hrs by CCK-8 assay; type: functional; how it was run: as §2
[19] = test system: BaF3; assay: Antiproliferative activity against mouse BaF3 cells transfected with TEL-fused FLT3 assessed as cell growth inhibition incubated for 72 hrs by CCK-8 assay; type: functional; how it was run: as §2
[20] = test system: BaF3; assay: Antiproliferative activity against mouse BaF3 cells assessed as cell growth inhibition incubated for 72 hrs by CCK-8 assay; type: functional
How it was run: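 Parental BaF3 cells grown in RPMI 1640 with 10% FBS and 100 ng/ml IL-3 at 37 °C, 5% CO2. Plated at 1500-3000 cells/well and exposed to graded compound concentrations for 72 h. Proliferation read by CCK8 absorbance at 450 nm.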

[21] = test system: BaF3; assay: Antiproliferative activity against mouse BaF3 cells transfected with FLT3 ITD F691L mutant assessed as cell growth inhibition incubated for 72 hrs by CCK-8 assay; type: functional; how it was run: as §2
[22] = target: Mitogen-activated protein kinase kinase kinase kinase 1 (Homo sapiens, UniProt Q92918); assay: Inhibition of HPK1 (unknown origin) assessed as residual activity at 1 uM preincubated for 60 mins followed by ATP addition and measured after 1 hr by ADP-Glo assay relative to control; details: time 2.0 hrs
[23] = target: Macrophage colony-stimulating factor 1 receptor (Homo sapiens, UniProt P07333); assay: Inhibition of CSF1R (unknown origin) assessed as residual activity at 1 uM preincubated for 60 mins followed by ATP addition and measured after 1 hr by ADP-Glo assay relative to control; details: time 2.0 hrs
[24] = test system: OCI-AML2; assay: cells; type: functional; details: Homo sapiens, time 72 hrs
[25] = AUC (0 to infinity) in Sprague-Dawley rat at 10 mg/kg, po; type: ADME, organism-based; set-up: dose 10 mg/kg, route po; details: in vivo; how it was run: as §6
[26] = test system: MOLM-14; assay: Downregulation of c-Myc protein expression in human MOLM-14 cells harboring FLT3-ITD mutant incubated for 4 hrs by Western blot analysis; type: functional, cell-based; details: dose 0.01-3 µM; how it was run: as §3

T1 sequence (P10721 whole entry): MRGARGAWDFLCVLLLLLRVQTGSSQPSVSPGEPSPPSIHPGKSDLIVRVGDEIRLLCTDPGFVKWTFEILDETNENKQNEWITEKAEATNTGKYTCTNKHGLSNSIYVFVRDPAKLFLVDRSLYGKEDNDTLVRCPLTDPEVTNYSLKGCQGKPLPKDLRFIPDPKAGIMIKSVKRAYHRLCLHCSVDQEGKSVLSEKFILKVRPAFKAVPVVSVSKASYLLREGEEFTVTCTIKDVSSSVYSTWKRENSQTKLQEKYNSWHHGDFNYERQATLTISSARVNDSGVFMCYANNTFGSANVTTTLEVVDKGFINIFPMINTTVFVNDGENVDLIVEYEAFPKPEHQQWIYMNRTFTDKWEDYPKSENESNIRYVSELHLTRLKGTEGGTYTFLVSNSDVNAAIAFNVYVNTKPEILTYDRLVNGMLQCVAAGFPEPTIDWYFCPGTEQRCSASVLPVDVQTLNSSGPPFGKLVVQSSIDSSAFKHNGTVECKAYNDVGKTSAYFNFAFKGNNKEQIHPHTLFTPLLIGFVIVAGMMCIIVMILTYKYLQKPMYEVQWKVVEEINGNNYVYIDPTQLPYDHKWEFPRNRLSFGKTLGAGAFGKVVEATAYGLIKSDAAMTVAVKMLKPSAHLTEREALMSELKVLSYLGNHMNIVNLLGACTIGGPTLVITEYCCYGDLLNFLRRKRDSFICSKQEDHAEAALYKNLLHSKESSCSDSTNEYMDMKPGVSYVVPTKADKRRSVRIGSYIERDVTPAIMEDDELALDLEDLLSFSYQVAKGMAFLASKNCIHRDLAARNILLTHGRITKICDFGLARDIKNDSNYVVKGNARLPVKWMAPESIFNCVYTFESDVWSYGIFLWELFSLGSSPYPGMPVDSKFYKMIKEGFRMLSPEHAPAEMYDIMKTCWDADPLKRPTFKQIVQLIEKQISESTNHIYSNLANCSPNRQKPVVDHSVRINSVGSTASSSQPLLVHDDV
Platelet-derived growth factor receptor alpha, sequence (P16234 whole entry): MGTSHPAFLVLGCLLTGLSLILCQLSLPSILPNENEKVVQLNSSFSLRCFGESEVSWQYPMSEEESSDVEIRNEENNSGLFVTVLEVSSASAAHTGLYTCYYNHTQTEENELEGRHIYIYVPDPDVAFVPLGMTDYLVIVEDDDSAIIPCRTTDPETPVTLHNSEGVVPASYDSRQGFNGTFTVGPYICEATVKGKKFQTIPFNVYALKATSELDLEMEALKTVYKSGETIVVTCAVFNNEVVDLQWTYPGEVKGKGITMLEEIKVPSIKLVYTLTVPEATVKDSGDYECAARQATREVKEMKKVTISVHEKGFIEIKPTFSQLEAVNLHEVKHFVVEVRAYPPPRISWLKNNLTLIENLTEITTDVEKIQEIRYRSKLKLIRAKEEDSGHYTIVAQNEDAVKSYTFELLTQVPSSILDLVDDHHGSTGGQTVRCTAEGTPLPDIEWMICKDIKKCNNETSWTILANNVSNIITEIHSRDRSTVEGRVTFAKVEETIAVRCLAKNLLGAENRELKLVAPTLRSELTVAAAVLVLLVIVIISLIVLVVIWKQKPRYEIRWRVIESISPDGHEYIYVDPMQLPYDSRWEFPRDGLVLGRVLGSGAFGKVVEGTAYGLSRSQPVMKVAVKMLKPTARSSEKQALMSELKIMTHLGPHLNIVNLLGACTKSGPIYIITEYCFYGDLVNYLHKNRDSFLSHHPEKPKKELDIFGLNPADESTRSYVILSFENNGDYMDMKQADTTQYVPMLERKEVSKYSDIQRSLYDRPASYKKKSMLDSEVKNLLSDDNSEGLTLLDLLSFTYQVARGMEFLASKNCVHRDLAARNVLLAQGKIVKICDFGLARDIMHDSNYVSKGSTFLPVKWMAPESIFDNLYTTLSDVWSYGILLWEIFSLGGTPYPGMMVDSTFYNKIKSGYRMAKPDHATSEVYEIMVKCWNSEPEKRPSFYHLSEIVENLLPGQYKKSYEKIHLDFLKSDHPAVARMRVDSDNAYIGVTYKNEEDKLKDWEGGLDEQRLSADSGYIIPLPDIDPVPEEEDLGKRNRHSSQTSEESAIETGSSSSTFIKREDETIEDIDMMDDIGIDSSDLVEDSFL
Receptor-type tyrosine-protein kinase FLT3, sequence (P36888 whole entry, looked up, stated change not applied): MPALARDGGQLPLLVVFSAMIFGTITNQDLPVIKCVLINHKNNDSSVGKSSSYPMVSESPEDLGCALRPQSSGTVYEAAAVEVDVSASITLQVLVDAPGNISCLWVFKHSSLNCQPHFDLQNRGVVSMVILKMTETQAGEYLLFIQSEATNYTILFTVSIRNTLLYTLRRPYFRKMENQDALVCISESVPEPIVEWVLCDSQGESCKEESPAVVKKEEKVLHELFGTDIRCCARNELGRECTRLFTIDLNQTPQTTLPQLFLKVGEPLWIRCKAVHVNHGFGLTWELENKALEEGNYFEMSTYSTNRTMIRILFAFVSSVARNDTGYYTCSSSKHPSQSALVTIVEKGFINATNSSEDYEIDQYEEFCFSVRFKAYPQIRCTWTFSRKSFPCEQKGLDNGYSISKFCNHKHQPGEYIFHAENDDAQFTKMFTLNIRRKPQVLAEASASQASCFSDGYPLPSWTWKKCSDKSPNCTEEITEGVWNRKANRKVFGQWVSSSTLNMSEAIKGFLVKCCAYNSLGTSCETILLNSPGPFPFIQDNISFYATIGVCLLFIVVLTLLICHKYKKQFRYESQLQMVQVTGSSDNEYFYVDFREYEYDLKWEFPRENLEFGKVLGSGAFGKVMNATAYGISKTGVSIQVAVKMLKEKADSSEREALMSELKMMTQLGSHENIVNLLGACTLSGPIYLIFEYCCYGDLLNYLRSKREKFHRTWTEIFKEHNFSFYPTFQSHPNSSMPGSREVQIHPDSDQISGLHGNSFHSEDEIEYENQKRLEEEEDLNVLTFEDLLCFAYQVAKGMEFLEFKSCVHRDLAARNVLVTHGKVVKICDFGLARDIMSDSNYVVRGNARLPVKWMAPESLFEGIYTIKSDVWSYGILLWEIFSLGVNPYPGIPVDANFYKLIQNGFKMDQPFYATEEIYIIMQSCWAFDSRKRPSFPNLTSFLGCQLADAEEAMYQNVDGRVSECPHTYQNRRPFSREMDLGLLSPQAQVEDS
Mitogen-activated protein kinase kinase kinase kinase 1, sequence (Q92918 whole entry, looked up): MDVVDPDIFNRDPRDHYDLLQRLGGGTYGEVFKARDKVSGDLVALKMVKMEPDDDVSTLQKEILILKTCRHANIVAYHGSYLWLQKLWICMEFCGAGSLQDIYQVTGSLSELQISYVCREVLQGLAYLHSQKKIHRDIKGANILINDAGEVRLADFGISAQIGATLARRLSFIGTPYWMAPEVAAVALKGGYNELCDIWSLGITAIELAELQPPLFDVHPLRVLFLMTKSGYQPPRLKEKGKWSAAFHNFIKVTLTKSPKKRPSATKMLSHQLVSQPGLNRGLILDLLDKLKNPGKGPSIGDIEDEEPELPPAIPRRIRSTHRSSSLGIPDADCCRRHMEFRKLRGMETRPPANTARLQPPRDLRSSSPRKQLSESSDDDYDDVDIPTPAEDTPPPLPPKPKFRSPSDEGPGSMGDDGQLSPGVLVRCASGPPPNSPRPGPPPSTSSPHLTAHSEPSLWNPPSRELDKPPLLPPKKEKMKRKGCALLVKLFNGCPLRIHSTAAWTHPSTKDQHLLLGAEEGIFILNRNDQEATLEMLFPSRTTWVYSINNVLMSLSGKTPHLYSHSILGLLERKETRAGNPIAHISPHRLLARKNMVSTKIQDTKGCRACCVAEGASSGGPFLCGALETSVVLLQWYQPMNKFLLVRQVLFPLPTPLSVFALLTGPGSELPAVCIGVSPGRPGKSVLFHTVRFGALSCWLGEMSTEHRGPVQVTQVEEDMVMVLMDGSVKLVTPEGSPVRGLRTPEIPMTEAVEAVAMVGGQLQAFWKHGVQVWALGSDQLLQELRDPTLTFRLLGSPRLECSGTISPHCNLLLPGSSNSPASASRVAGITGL
Macrophage colony-stimulating factor 1 receptor, sequence (P07333 whole entry): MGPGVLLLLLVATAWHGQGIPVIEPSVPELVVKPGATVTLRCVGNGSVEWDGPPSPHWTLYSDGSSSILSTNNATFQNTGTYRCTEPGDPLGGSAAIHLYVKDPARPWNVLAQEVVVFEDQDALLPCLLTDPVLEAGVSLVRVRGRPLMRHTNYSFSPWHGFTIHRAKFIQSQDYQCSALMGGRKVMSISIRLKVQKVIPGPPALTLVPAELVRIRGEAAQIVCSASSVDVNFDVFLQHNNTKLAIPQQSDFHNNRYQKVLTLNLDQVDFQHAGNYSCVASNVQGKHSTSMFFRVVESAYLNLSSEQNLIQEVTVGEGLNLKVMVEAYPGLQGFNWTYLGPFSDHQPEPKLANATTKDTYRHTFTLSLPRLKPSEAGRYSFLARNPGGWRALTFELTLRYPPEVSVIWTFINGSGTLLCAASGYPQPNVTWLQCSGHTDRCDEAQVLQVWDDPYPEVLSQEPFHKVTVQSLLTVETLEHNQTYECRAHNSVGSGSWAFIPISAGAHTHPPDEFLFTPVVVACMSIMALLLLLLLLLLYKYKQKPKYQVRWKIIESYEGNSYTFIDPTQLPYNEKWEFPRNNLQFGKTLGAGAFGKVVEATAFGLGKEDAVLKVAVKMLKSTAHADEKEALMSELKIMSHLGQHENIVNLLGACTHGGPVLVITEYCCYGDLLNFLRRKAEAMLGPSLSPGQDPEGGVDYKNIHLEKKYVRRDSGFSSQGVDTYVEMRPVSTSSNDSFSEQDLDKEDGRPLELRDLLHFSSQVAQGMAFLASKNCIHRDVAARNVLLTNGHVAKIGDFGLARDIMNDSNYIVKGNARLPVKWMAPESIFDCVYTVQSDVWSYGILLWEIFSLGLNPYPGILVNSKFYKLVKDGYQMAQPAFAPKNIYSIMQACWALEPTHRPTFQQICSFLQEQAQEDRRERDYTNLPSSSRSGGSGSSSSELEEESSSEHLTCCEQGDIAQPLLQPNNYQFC

CC(=O)Nc1cc(Oc2ccc(NC(=O)Cc3ccccc3C(F)(F)F)cc2)ncn1
inhibition [1]: Dose-Dependent Effect | GI50 [2]: > 10 µM | Activity [3]: Dose-Dependent Effect | IC50 [4]: 0.0838 µM | IC50 [5]: 0.0239 µM | GI50 [6]: > 10 µM | IC50 [7]: 0.681 µM | Activity [8]: 0.05% | half-life [9]: 1.3 h | GI50 [10]: 0.54 µM | half-life [11]: 2.8 h | AUC(0-t) [12]: 26700 ng·h/mL | GI50 [13]: 0.085 µM | GI50 [14]: 7.5 µM | inhibition [15]: Dose-Dependent Effect | Cmax [16]: 3630 ng/mL | inhibition in vivo at 50 mg/kg/day [17]: 68% | GI50 [18]: > 10 µM | GI50 [19]: 0.249 µM | GI50 [20]: > 10 µM | GI50 [21]: > 10 µM | Activity [22]: 0.6% | Activity [23]: 2.4% | GI50 [24]: > 10 µM | AUC(0-inf) [25]: 28000 ng·h/mL | Activity [26]: Dose-Dependent Effect

Source: ChEMBL document CHEMBL5260841, “Discovery of N-(4-(6-Acetamidopyrimidin-4-yloxy)phenyl)-2-(2-(trifluoromethyl)phenyl)acetamide (CHMFL-FLT3-335) as a Potent FMS-like Tyrosine Kinase 3 Internal Tandem Duplication (FLT3-ITD) Mutant Selective Inhibitor for Acute Myeloid Leukemia” (J Med Chem, 2019)
